High-throughput results deposited in PubChem by several laboratories.
In the library only some 2.3% were active in any assay of this set; here they are far more common.
Apaf-1 inh = human Apaf-1 inhibition; AID 489030; reconstituted apoptosome caspase-3 activity, DEVD-Rh110 fluorescence; inhibition, % at 20 µM; O14727; hit rate 0.71% among 330,000; active = inhibition of at least 40% at 20 µM;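 also: plate controls were DMSO wells for no effect and DEVD-CHO caspase inhibitor wells for full effect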
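Medium: Hepes buffer, pH 7.5 / System: biochemical Apaf-1 apoptosome reconstitution / Measured by: Rh110 fluorescence, excitation 480 nm, emission 540 nm / Times: compound with Apaf-1, dATP, procaspase-3 30 min, then 50 min reaction, room temperature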
PAFAH1B2 inh = inhibitors of human PAFAH1B2 | AID 492953 | inhibition, % at 3.39 µM | hit rate 1.2% among 340,000 | recombinant PAFAH1B2, FP-rhodamine activity probe, fluorescence polarization;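 active = inhibition above the mean of all tested compounds plus 3 SD, cut at about 24% in these data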;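 also: 0% = enzyme with DMSO and 100% = wells lacking PAFAH1B2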
Target sequence (P68402 whole entry, looked up): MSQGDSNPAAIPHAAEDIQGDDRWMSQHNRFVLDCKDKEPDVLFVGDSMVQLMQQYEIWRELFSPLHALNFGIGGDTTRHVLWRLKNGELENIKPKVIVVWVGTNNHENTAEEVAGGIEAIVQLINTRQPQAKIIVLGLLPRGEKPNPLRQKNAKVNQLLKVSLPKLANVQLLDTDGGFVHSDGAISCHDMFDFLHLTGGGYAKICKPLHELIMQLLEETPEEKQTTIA
PAFAH1B3 FP inh = PAFAH1B3 (human) inhibition | Q15102 | recombinant PAFAH1B3, FP-rhodamine probe, fluorescence polarization | inhibition, % at 3.39 µM | hit rate 0.28% among 340,000 | AID 492972;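 active = inhibition above the screen-wide average of all tested compounds plus 3 SD, cut at about 25% in these data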;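 also: 0% = enzyme with DMSO only and 100% = wells lacking PAFAH1B3 protein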
TDP2 absorb = TDP2 (human) inhibition, absorbance primary screen. recombinant TDP2, T5PNP hydrolysis, p-nitrophenol absorbance 415 nm. AID 720702. inhibition, % at 12.8 µM. hit rate 0.34% among 370,000. O95551;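 active = inhibition above the mean of all tested compounds plus 3 SD, set per campaign, cut at about 25% in these data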;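 also: 0% = DMSO with enzyme and 100% = buffer with substrate but no TDP2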
Target sequence (O95551 whole entry, looked up): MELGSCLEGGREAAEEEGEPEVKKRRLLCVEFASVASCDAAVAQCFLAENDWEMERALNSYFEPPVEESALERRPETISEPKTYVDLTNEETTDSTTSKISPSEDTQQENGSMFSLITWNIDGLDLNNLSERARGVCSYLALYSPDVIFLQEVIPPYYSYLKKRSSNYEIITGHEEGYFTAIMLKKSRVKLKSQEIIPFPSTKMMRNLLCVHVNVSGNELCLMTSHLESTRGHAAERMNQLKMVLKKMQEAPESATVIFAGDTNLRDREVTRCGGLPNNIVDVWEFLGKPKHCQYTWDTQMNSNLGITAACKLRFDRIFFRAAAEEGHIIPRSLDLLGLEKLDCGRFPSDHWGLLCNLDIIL
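System – recombinant human TDP2 · Quantity – TDP2 enzyme at 120 nM final · Doses – single concentration, 12.8 µM nominal, with 1% DMSO · Incubation – 2 h at 37 °C · Measured by – epi absorbance of p-nitrophenol freed from T5PNP by hydrolysis · Read-out – % inhibition relative to enzyme-containing and enzyme-free wells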
PAFAH2 inh = inhibitors of human PAFAH2. recombinant PAFAH2, FP-rhodamine activity probe, fluorescence polarization. inhibition, % at 3.39 µM. AID 492956. Q99487. hit rate 0.99% among 340,000;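 active = inhibition above the mean over all tested compounds plus 3 SD, cut at about 30% in these data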;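 also: inhibitors block probe labeling of enzyme so polarization drops; 0% = enzyme with DMSO and 100% = wells lacking PAFAH2 protein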
An asterisk follows results filed as active; / = not tested or not shown.

SMILES	Apaf-1 inh	PAFAH1B2 inh	PAFAH1B3 FP inh	TDP2 absorb	PAFAH2 inh
S=C(Nc1cccc2ccccc12)Nc1cccc2ccccc12	/	0	5	-3	-10
Cc1ccc(SCC(=O)NCC2CCCO2)cc1 (stereo not drawn)	-11	25*	-1	-20	0
CCCCNC[C@@]12CO[C@H](c3ccc(Cl)cc3)N1[C@@H](c1ccc(Cl)cc1)SC2	/	/	/	7	/
Cc1cc(NS(=O)(=O)c2ccc(NC(=O)C(C)Oc3ccc(Cl)cc3)cc2)no1 (stereo not drawn)	-3	30*	5	-10	0
O=C(O)c1cccc2[nH]c(C(F)(F)F)nc12	2	1	4	6	-9
O=C(COC(=O)C12CC3CC(CC(Cl)(C3)C1)C2)Nc1ccccc1	16	35*	8	2	60*
Cc1ccc(S(=O)(=O)NC(CC(=O)O)c2ccco2)cc1 (stereo not drawn)	-3	9	-3	6	-3
Cc1ccc(S(=O)(=O)n2cnc3ccccc32)cc1	-5	1	11	4	-4
CCCC[n+]1ccn(-c2nc3ccccc3nc2[N-]S(=O)(=O)c2ccccc2)c1	-20	6	18	7	-2
CCCCc1c(-c2ccccc2OC)ncn1C1CCCCC1	/	/	/	7	/
COCCCNC(=O)C[C@H]1C[C@@]2(C(=O)OC)C(=C[C@H](COCc3ccccc3)O[C@@H]2C)N(Cc2ccc3c(c2)OCO3)C1=O	/	/	/	0	/
O=C(Nc1nc(Cc2ccccc2)c(-c2ccccc2)n1Cc1ccccc1)c1ccccc1	/	/	/	4	/
Cc1ccc(-n2c(C)nc3ccsc3c2=O)cc1	-11	1	7	-12	-5
CC(=O)c1c(C)[nH]c(C(=O)OCC(=O)Nc2cccnc2Cl)c1C	-1	8	5	-4	-1
CCc1ccc(C2CC(c3ccc(C)cc3)Nc3nc(N)nn32)cc1 (stereo not drawn)	11	25*	1	-11	3
CCc1ccc(NC(=O)CSc2ccc(-c3ccco3)nn2)cc1	-3	2	1	-6	-5
O=C1SC(SCc2ccccc2Cl)=N/C1=C\c1ccc(C(=O)O)cc1	7	28*	6	2	62*
CS(=O)(=O)N[C@@H]1C[C@@H]2O[C@@H](CO)CC[C@@H]2O[C@@H]1CCc1ccc(-c2ccccc2F)cc1	/	/	/	-1	/
O=C(Cc1ccc(Cl)cc1)NCCc1ccc(F)cc1	0	/	/	9	/
O=C(N=Nc1c(O)[nH]c2ccccc12)c1ccccc1NS(=O)(=O)c1cccs1	12	-4	3	-5	11
Cc1ccc(NC(=S)NNc2ccc([N+](=O)[O-])cc2S(=O)(=O)Nc2ccccc2C(=O)O)cc1C	/	25*	18	-4	38*
CC(C)[C@@H]1OC(=O)[C@@H]2CCCN2C(=O)[C@H](C)OC(=O)[C@H](C)[C@@H](C(C)C)NC(=O)[C@@H]2CCCN2C(=O)[C@H]([C@H](C)Cc2ccccc2)NC(=O)[C@@H]2CCCN2C(=O)[C@@H](C(C)C)N(C)C1=O	/	/	/	-9	/
O=C(NN1C(=O)/C(=C\c2cccnc2)SC1=S)C(c1ccccc1)c1ccccc1	16	29*	5	2	7
Cc1ccc(SCC(=O)OCC(=O)N(C)CC(=O)Nc2ccc(F)cc2)cc1	11	44*	3	-9	-11
COc1ccc(CNC(=S)Nc2ccc(S(N)(=O)=O)cc2)cc1	4	10	10	43*	3
SMILES	Apaf-1 inh	PAFAH1B2 inh	PAFAH1B3 FP inh	TDP2 absorb	PAFAH2 inh
Cc1cccc(N=Cc2cc3c(cc2[N+](=O)[O-])OCO3)c1	35	4	14	7	5
O=C(COC(=O)CC(c1ccccc1)c1ccccc1)Nc1ccc(F)c(F)c1	7	/	/	/	/
CN(C)c1ccc(C(=O)OCC(=O)Nc2cccc(S(=O)(=O)N3CCCC3)c2)cc1	13	5	3	-3	86*
O=C(c1cn(-c2ccccc2)nc1-c1cccnc1)N1CCN(S(=O)(=O)c2ccc(Cl)cc2)CC1	/	29*	4	-6	-4
Cc1ccc(NC(=S)NNC(=O)c2cccc([N+](=O)[O-])c2)cc1Cl	1	25*	2	-20	19
N=C1/C(=C\c2ccc(SCc3ccccc3)o2)C(=O)N=C2SC(CC(=O)N3CCOCC3)=NN12	5	22	2	5	25
O=C(COC(=O)C12CC3CC(CC(Br)(C3)C1)C2)Nc1ccc2[nH]c(=O)[nH]c2c1	5	37*	2	1	3
CC1=NN(c2ccccc2)C(=O)/C1=C/c1c(O)n(-c2ccc(F)cc2)[nH]c1=O	21	47*	44*	2	48*
Cc1ccc(S(=O)(=O)NCc2ccncc2)cc1	-2	5	0	-7	-8
COC(=O)C1CN(C2CCCC2)CCS(=O)(=O)N1Cc1ccc(Cl)cc1 (stereo not drawn)	/	/	/	-8	/
CCCCCCCCN1[C@@H](CC(=O)O)c2ccc(C(F)(F)F)cc2S1(=O)=O	7	31*	1	9	14
CCOC(=O)c1csc(NC(=O)C2CCCN(S(=O)(=O)c3cccs3)C2)n1 (stereo not drawn)	/	/	/	7	/
O=C(Cc1ccc(Br)cc1)NCCc1ccc(F)cc1	9	26*	-1	-2	0
Cc1sc2ncnc(SCC(=O)N3CCCCC3)c2c1C	6	2	4	2	-2
O=C(NCCN1CCC(Cc2ccccc2)CC1)C1CCCN(S(=O)(=O)c2ccc([N+](=O)[O-])cc2)C1 (stereo not drawn)	/	/	/	4	/
O=S1(=O)c2c(cccc2N2CC[C@H](O)C2)O[C@H]2CCN1C2	/	/	/	-4	/
CNC[C@@H]1Oc2ccc(NC(=O)Nc3cccc4ccccc34)cc2C(=O)N([C@@H](C)CO)C[C@@H]1C	57*	/	/	/	/
O=C(NC1CCCCC1)c1cccs1	-9	-1	7	3	1
CCOc1cccc2sc(N(CCCN(C)C)C(=O)c3ccc(S(=O)(=O)N(C)CC4CCCO4)cc3)nc12 (stereo not drawn)	18	7	-3	-10	-1
O=C(N/N=C/C1C(c2ccccc2)C1(Cl)Cl)c1cccc(Cl)c1 (stereo not drawn)	13	29*	2	-1	-8
C#CCOCCOCCOCCNc1nc(N2CCN(C(=O)CCCCCCCCCCNC(=O)[C@H](CCCCN)n3cc(C)nn3)CC2)nc(N2CCN(C(=O)CCCCCCCCCCNC(=O)[C@@H]([C@H](C)CC)n3cc(CCCCCN)nn3)CC2)n1	82*	-4	21	/	-6
O=C1C=CC(=O)c2c(O)c(N3CCN(CCO)CC3)c(Cl)c(O)c21	/	28*	50*	8	41*
O=C1Cc2ccccc2C(c2ccc(Br)cc2)N1 (stereo not drawn)	-28	-1	3	-2	1
CCC[C@H]1[C@@H](OC(=O)NCc2cccc(Cl)c2)CC[C@@]23CCCN2C(=O)CCC[C@@H]13	/	/	/	-3	/
CN1CCN(c2ccc3c(c2)Oc2ccccc2CN(Cc2cn(Cc4cccc(C(F)(F)F)c4)nn2)S3(=O)=O)CC1	/	/	/	-3	/
O=C(COC(=O)/C=C/c1ccccc1[N+](=O)[O-])NCC1CCCO1 (stereo not drawn)	-3	4	-9	4	27
O=[N+]([O-])c1c(NCCCO)cc(Sc2nc3ccccc3s2)c2nonc12	98*	1	6	/	11
